Screening results: PubChem, Johns Hopkins Ion Channel Center
Hits are enriched below; roughly 3.7% of the tested compounds scored in any of these assays.
KCNK3 block – human KCNK3 channel inhibition, primary screen | O14649 | CHO-KCNK3 thallium flux, FluxOR fluorescence; hits give low values | B-score at 10 µM | 340,000 compounds, 0.84% hits | AID 602410;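 active means B-score under library mean minus 4 SD, starting fluorescence ratio at most library mean plus 5 SD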;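 further: more negative B-score means stronger inhibition of thallium flux through KCNK3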
KCNQ1 act – potentiates or activates the human KCNQ1 potassium channel; 310,000 compounds, 0.35% hits; AID 2648; P51787; B-score at 10 µM; CHO-K1 KCNQ1, thallium flux FluxOR fluorescence; hits give high values;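 active means fluorescence ratio B-score, a plate-corrected score, at least three library SD, with initial intensity B-score within 5 SD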
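Assay system: CHO-K1 cells stably expressing KCNQ1. Medium: assay buffer for compound exposure, DMSO matched across wells. Timing: 37 °C overnight plating, 90-min dark dye load, 20-min compound pretreatment. Signal: kinetic FluxOR fluorescence, 10 s baseline plus 110 s post-stimulus.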
hERG rescue – shields human hERG channel from block by proarrhythmic agents. Q12809. CHO-hERG, FluxOR thallium flux, dofetilide IC70 present. activation (rescue from dofetilide block), less the hit threshold, % at 10 µM. 310,000 compounds, 0.51% hits. AID 1511;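 active means activation above the mean of controls blocked by dofetilide plus 5 SD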;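 further: thallium influx through hERG after potassium depolarization seen as dye fluorescence rise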
Target sequence (Q12809 whole entry, looked up): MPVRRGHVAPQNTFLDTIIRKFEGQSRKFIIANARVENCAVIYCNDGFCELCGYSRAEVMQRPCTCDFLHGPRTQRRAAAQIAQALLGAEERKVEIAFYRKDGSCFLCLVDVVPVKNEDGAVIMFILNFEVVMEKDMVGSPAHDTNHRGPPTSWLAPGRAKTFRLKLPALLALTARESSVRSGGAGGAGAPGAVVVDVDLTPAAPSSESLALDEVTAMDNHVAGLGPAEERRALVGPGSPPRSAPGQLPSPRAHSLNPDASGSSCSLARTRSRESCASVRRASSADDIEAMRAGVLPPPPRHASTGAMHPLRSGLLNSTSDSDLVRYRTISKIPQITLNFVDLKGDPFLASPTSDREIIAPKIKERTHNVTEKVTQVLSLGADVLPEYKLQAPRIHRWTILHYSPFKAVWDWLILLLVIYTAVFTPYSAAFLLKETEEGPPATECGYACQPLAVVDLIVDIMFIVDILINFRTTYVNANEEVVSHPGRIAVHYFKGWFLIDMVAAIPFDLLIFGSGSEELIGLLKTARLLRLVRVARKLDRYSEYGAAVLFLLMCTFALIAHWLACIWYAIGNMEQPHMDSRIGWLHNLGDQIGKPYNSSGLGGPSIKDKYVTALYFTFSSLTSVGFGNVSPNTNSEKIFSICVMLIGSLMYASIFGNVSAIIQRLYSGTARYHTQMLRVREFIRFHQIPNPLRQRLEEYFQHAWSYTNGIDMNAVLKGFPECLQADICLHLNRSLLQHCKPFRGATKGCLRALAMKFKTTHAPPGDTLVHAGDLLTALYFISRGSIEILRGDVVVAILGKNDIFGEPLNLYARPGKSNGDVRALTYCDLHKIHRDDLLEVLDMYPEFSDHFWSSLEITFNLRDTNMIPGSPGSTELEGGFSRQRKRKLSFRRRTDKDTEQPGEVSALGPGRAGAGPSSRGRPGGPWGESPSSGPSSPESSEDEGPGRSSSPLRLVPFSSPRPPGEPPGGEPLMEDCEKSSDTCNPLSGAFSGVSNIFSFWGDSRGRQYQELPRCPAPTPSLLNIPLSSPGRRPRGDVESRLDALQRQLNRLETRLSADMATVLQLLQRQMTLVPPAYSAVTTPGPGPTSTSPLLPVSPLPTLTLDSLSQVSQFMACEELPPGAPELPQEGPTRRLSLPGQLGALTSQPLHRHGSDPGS
Kir21 block – Kir2.1 (mouse) channel inhibition; B-score at 10 µM; HEK293-Kir2.1, FluxOR thallium flux fluorescence; hits give low values; AID 1672; 310,000 compounds, 0.85% hits; P35561;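 active means fluorescence ratio B-score at or below minus 3 SD of library scores, with starting-brightness B-score within 2 SD, cut at about -4.2 in these data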;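 further: channel flux triggered by added potassium and thallium sulfate stimulus; B-score of peak minus minimum fluorescence over baseline after thallium stimulus; more negative B-score means stronger Kir2.1 block with less thallium influx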
KCNK9 inh – inhibitors of human KCNK9 two-pore domain potassium channel; HEK293 KCNK9, FluxOR thallium flux fluorescence; hits give low values; B-score at 10 µM; 310,000 compounds, 1.2% hits; AID 488922;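 active means ratio B-score over 3 SD below the library mean, with starting fluorescence within 5 SD of its mean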;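 further: negative B-score means less thallium flux so channel inhibition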
KCNQ1 inh – inhibitors of human KCNQ1 potassium channel; P51787; B-score at 10 µM; AID 2642; CHO-K1 KCNQ1, FluxOR thallium flux fluorescence; hits give high values; 310,000 compounds, 1.3% hits;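 active means compounds whose thallium flux B-score, printed positive for inhibition, exceeds three library SD while starting fluorescence stays within three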;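 further: channel opened by potassium depolarization with thallium stimulus after 20 min compound exposure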
KCNK9 inh conf – human KCNK9 inhibitor confirmation | shares compounds with KCNK9 inh | HEK293 KCNK9 cells, FluxOR thallium flux fluorescence | inhibition, % at 10 µM | 4,900 compounds, 43% hits | AID 492992;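 active means thallium signal inhibited by more than 5 SD of the compound-free buffer control wells, on both duplicate plates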;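 further: 0% = assay buffer control wells without compound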
Kir2-1 spec – selectivity of KCNK9 modulators against mouse Kir2.1. shares compounds with KCNK9 inh. Kir2.1 cells, FluxOR thallium flux fluorescence. inhibition, % at 10 µM. 4,900 compounds, 4% hits;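 active means thallium signal drop more than 5 SD beyond the mean of the no-compound control wells, seen in both duplicate plates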;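 further: signal is fluorescence rise after thallium addition divided by baseline fluorescence; plate controls were assay buffer only for no effect and full block by chlorpromazine control for full effect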
KCNK9 uninduced – non-induced cell nonspecific activity of KCNK9 modulators. shares compounds with KCNK9 inh. non-induced KCNK9-HEK293, FluxOR thallium flux. inhibition, % at 10 µM. 4,900 compounds, 40% hits. AID 492997;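 active means thallium signal drop beyond 5 SD of the untreated control mean, on both duplicate plates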;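 further: plate controls were buffer only IC0 wells for no effect and SID17386958 at its maximal inhibitory level for full effect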
KCNK3 confirm – human KCNK3 channel inhibition, confirmation assay. AID 651638. ratio percent of control, % at 10 µM. CHO-KCNK3 thallium flux, FluxOR fluorescence; 0% buffer, 100% carvedilol maximal block. shares compounds with KCNK3 block. 2,400 compounds, 99% hits;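 active means ratio percent of control, averaged over triplicates, above buffer control mean plus 5 SD, cut at about 64% in these data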;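 further: ratio is the fluorescence rise from min to max over baseline after thallium stimulus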
KCNK3 uninduced – activity in cells without induced KCNK3 expression. 2,400 compounds, 40% hits. shares compounds with KCNK3 block. AID 651747. thallium flux ratio (lower = more inhibition) at 10 µM. non-induced KCNK3 parental cells, FluxOR thallium flux; hits give low values;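 active means thallium flux ratio, averaged over three wells, more than 5 SD below the buffer control mean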;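 further: host cells are CHO cells without KCNK3 induction; ratio is peak minus trough fluorescence over baseline then normalized to buffer controls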
Numbers without * were called inactive; i = inactive; / = not tested or not shown.

SMILES	KCNK3 block	KCNQ1 act	hERG rescue	Kir21 block	KCNK9 inh	KCNQ1 inh	KCNK9 inh conf	Kir2-1 spec	KCNK9 uninduced	KCNK3 confirm	KCNK3 uninduced
O=C1c2ccc(Cl)cc2S(=O)(=O)c2cccc(C(=O)N3CCN(c4ccc(Cl)cn4)CC3)c21	i	/	/	/	/	/	/	/	/	/	/
C#CCN(Cc1ccco1)C(=O)c1cc(COc2ccc(F)cc2Cl)on1	-11.3*	i	-6.8	-0.03	-9.29*	i	i	i	34.5%*	115.0*	0.152*
O=C(/C=C/Nc1ccccc1Oc1ccccc1)c1ccco1	-12.7*	i	-11.7	-2.09	-17.4*	i	47.0%*	i	37.0%*	122.3*	i
CC(=O)c1c(N2CCN(C)CC2)nc(=S)n(Cc2ccccc2)c1C	i	i	-2.9	0.14	i	i	/	/	/	/	/
CSCc1c(C(=O)Nc2ccc3c(c2)OCO3)oc2ccccc12	-8.72*	i	-9.9	-1.05	-9.48*	i	39.0%*	i	30.0%*	123.7*	0.146*
Cc1cc(C)cc(NC(=O)CCN2CCOCC2)c1	i	i	3.1	-0.95	i	i	/	/	/	/	/
CCN(C(=O)COC(=O)CCc1ccccc1)c1ccccc1	-9.48*	i	-3.6	0.73	i	i	/	/	/	80.7*	i
Cc1nc(N2CCC(C)CC2)c2c(C)c(C(=O)Nc3cccc(C(F)(F)F)c3)sc2n1	-9.42*	i	-8.8	1.37	i	13*	i	i	30.5%*	126.0*	0.13*
COc1ccccc1C(=O)Nc1ccc(S(=O)(=O)N(C)c2ccccc2)cc1	-9.27*	i	-2.4	0.19	-9.13*	i	48.5%*	i	i	106.0*	i
COC(=O)c1cc(C)sc1NC(=S)N1CCN(CCc2ccccc2)CC1	-10.2*	i	-16.7	-0.44	i	i	i	i	i	104.0*	i
COc1ccc(CN(C(=O)/C=C/c2ccccc2Cl)C2CCS(=O)(=O)C2)cc1 (configuration not stated)	-11.1*	i	-7.7	1.91	-13.9*	i	49.0%*	i	31.5%*	103.0*	0.151*
N#C/C(=C/c1ccc(N2CCCCC2)o1)c1cccc(F)c1	-14.3*	i	-26.4	-2.23	-10.4*	i	77.5%*	i	72.5%*	170.3*	0.0793*
c1ccc(-n2nnnc2SCCCSc2nc3ccccc3s2)cc1	-9.88*	i	-13.4	-0.21	-15.4*	i	62.5%*	i	46.0%*	103.3*	i
CCC(CO)NS(=O)(=O)c1cc(-c2nn(C)c(=O)c3ccccc23)ccc1C (configuration not stated)	i	i	-5.7	-0.58	i	i	/	/	/	/	/
Cc1ccc(NC(=O)c2cc(S(=O)(=O)N3CCOCC3)ccc2Cl)cc1S(=O)(=O)N1CCOCC1	i	/	/	/	/	/	/	/	/	/	/
CCN1CCSc2ccc(C(=O)NCc3ccccc3Br)cc21	-9.73*	i	-15.0	4.59	i	i	/	/	/	104.3*	0.152*
COc1ccc(COc2ccc3ccc(=O)oc3c2)cc1	-10.2*	i	-5.5	-0.08	-11.8*	i	46.5%*	i	31.5%*	115.3*	i
CC(=O)C1=C(C)NC(SCC(N)=O)=C(C#N)C1c1ccco1 (configuration not stated)	i	i	-5.4	0.01	i	i	/	/	/	/	/
COCCCNC(=O)C1=CCN(S(=O)(=O)c2ccc(C)cc2)CC1	i	i	-6.8	-0.5	i	i	/	/	/	/	/
COc1ccc(-c2nc3ccccc3nc2-c2ccccc2)cc1OC	i	i	-18.9	-0.78	i	i	/	/	/	/	/
O=C(Nc1ccc2c(c1)OCCO2)c1cc2sccc2n1Cc1ccc(F)cc1	-11.2*	i	-10.2	-0.12	-12*	i	46.0%*	i	30.0%*	120.0*	0.116*
CCCCC(C(=O)NC1CCCC1)N(Cc1ccco1)C(=O)Cn1nnc(-c2ccc(F)cc2)n1 (configuration not stated)	-11.8*	i	-3.9	0.19	-21.9*	i	53.5%*	i	37.0%*	92.0*	i
CC1CC(C)(C)NC(=S)N1CCCC(=O)Nc1ccc(F)cc1 (configuration not stated)	i	i	-11.8	2.13	i	i	/	/	/	/	/
CCc1nnc(SCC(=O)Nc2ccc(N3CCN(S(C)(=O)=O)CC3)cc2)o1	i	i	-7.1	-0.66	i	i	/	/	/	/	/
O=S(=O)(c1ccccc1)N1CCN=C1SCc1ccccc1Cl	-10.6*	i	-3.3	-1.64	-9.72*	i	34.0%*	i	44.0%*	114.0*	i
SMILES	KCNK3 block	KCNQ1 act	hERG rescue	Kir21 block	KCNK9 inh	KCNQ1 inh	KCNK9 inh conf	Kir2-1 spec	KCNK9 uninduced	KCNK3 confirm	KCNK3 uninduced
Cc1ccc(C(=O)C(C)Sc2nnc(N)s2)cc1 (configuration not stated)	i	i	-1.1	0	i	i	/	/	/	/	/
CC/C(=N/N=C(/CC)c1ccc(O)cc1)c1ccc(O)cc1	-9.62*	i	-3.6	-1.75	-15.2*	i	55.5%*	i	30.5%*	92.0*	i
CSc1nsc(SC)c1C(=O)Nc1ccc(C(C)(C)C)cc1	-12.8*	i	-1.5	-1.18	-14*	i	53.0%*	i	28.5%*	111.7*	i
O=C(Nc1ccccc1N1CCCC1)c1ccccc1F	i	i	-2.1	1.74	i	i	/	/	/	/	/
COc1ccc(/C=N/NC(=O)c2cccc(NC(=O)c3ccccc3Cl)c2)c(OC)c1	-10*	i	-7.7	-1	-12.1*	i	49.0%*	i	i	106.3*	i
Cc1ccc(O)c(C(=O)c2cnc3c(c2)COc2ccccc2-3)c1	i	i	-9.9	-0.4	-14.5*	i	41.0%*	i	27.5%*	96.3*	i
CCOc1ccc2cc(S(=O)(=O)n3ccnc3C)ccc2c1	i	i	-3.5	-3.58	i	i	/	/	/	/	/
CCc1nnc(NS(=O)(=O)c2ccc(N/C=C(\C=O)c3nc4cc(Cl)ccc4o3)cc2)s1	i	i	-15.3	0	i	i	i	i	i	/	/
CCOC(=O)c1cc2c(ccc3ccccc32)oc1=O	i	i	-5.7	-0.42	i	i	/	/	/	/	/
